ChEMBL document CHEMBL1132618, “Cytotoxicity of (2,2':6',2''-terpyridine)platinum(II) complexes to Leishmania donovani, Trypanosoma cruzi, and Trypanosoma brucei” (J Med Chem, 1999)

Legend:
[1] = system: Trypanosoma cruzi; assay: Compound was tested for antiparasitic activity caused against Trypanosoma cruzi for effective dose for 50% activity
[2] = system: Trypanosoma cruzi; assay: Antiparasitic activity against Trypanosoma cruzi for % inhibition at 10 uM concentration T/+ means the compound was toxic to macrophages but parasites still present; format: functional, organism-based
Summary of the method: (§1)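 T. cruzi Y strain (MHOM/BR/00/Y) trypomastigotes from MDCK cells infect CD1 mouse peritoneal macrophages at 5:1 in RPMI 1640 + 10% hiFCS, 37 °C, 5% CO2. Compound exposure is a 3-fold dilution series from 30 μM, quadruplicate, 3 days. Read-out is the proportion of infected cells after methanol fixation and Giemsa staining, versus untreated cultures. ED50 is derived by linear regression.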

[3] = system: Leishmania donovani; assay: Compound was tested for antiparasitic activity caused against Leishmania donovani for percentage inhibition at 3 uM concentration; format: functional, organism-based
Summary of the method: (§2)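 L. donovani MHOM/ET/67/L82 amastigotes from golden hamster spleen infect CD1 mouse peritoneal macrophages at 10:1 in RPMI 1640 + 10% hiFCS, 37 °C, 5% CO2. Compound exposure is a 3-fold dilution series from 30 μM, quadruplicate cultures, 5 days, with medium + drug replaced once. Cells are methanol-fixed and Giemsa-stained, and the proportion of infected cells is compared with untreated cultures. ED50 is derived by linear regression.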

[4] = system: Trypanosoma brucei; assay: Antiparasitic activity caused against Trypanosoma brucei for percentage inhibition at 3 uM concentration; format: functional, organism-based
Summary of the method: (§3)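 T. brucei S427 bloodstream trypomastigotes are grown in HMI-18 + 20% hiFCS at 37 °C, 5% CO2. Compound exposure is a 3-fold dilution series from 30 μM, triplicate cultures, 72 h. Read-out is an MTT-based cytotoxicity assay, or Coulter counting of cells/mL in the dose-range screen. ED50 is derived by linear regression of dose-response.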

[5] = system: Trypanosoma brucei; assay: Compound was tested for antiparasitic activity caused against Trypanosoma brucei for percentage inhibition at 1 uM concentration; format: functional, organism-based
Summary of the method: as §3

[6] = system: Leishmania donovani; assay: Antiparasitic activity against Leishmania donovani for % inhibition at 30 uM concentration T/100 means the compound was toxic to macrophages but more toxic to parasites that is none present, 100% inhibition; format: functional, organism-based
Summary of the method: as §2

[7] = system: Trypanosoma cruzi; assay: Antiparasitic activity against Trypanosoma cruzi for % inhibition at 30 uM concentration T/+ means the compound was toxic to macrophages but parasites still present; format: functional, organism-based
Summary of the method: as §1

[8] = system: Leishmania donovani; assay: Antiparasitic activity against Leishmania donovani for % inhibition at 10 uM concentration T/100 means the compound was toxic to macrophages but more toxic to parasites that is none present, 100% inhibition; format: functional, organism-based
Summary of the method: as §2

[9] = system: Trypanosoma brucei; assay: Antiparasitic activity against Trypanosoma brucei, percentage inhibition at 30 uM concentration; format: functional, organism-based
Summary of the method: as §3

[10] = system: Trypanosoma cruzi; assay: Antiparasitic activity against Trypanosoma cruzi for % inhibition at 3 uM concentration T/+ means the compound was toxic to macrophages but parasites still present; format: functional, organism-based
Summary of the method: as §1

[11] = system: Trypanosoma brucei; assay: Antiparasitic activity against Trypanosoma brucei, percentage inhibition at 10 uM concentration; format: functional, organism-based
Summary of the method: as §3

“(2,2':6',2''-terpyridine)platinum (II) complex” was tested, and the ED50 [1] was 4 µM, the inhibition [2] was “toxic to macrophages but parasites still present” and the inhibition [3] was 99.8%. The inhibition [4] was 100%, the inhibition [5] was 100% and the inhibition [6] was “Total inhibition”. The inhibition [7] was “toxic to macrophages but parasites still present”, the inhibition [8] was “Total inhibition” and the inhibition [9] was 100%. For the same substance, the inhibition [10] was “toxic to macrophages but parasites still present” and the inhibition [11] was 100%.
